Measured values taken from ChEMBL document CHEMBL1156869, “Selective inhibitors of the JMJD2 histone demethylases: combined nondenaturing mass spectrometric screening and crystallographic approaches” (J Med Chem, 2010).
Active and inactive are the calls of the source. No cut-off for these calls is given here.

What was measured:
[1] = Inhibition of JMJD2E by FDH coupled assay
Outline: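 Formaldehyde dehydrogenase-coupled demethylation assay with initial rates from NADH production. IC50 determined from these rates; detection limit about 1 μM IC50.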

[2] = Inhibition of JMJD2E by ESI-MS binding assay
Outline: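 Nondenaturing ESI-MS binding: His-tagged JMJD2E desalted into 15 mM ammonium acetate pH 7.5. Protein (15 μM) mixed with 1 equiv Fe(II) and 1 equiv inhibitor, incubated 30 min at 37 °C, then analysed on a Q-TOF by nanospray. Read-out: ratio of JMJD2E–inhibitor complex to free JMJD2E.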

[3] = Inhibition of JMJD2E by MALDI-TOF assay
[4] = Binding to JMJD2E by nondenaturing ESI-MS, ratio of JMJD2E-inhibitor complex to free JMJD2E
[5] = molecular target: T1, Lysine-specific demethylase 4A (Homo sapiens, UniProt O75164); experiment: Inhibition of JMJD2A by MALDI-TOF assay
T1 sequence (O75164 whole entry): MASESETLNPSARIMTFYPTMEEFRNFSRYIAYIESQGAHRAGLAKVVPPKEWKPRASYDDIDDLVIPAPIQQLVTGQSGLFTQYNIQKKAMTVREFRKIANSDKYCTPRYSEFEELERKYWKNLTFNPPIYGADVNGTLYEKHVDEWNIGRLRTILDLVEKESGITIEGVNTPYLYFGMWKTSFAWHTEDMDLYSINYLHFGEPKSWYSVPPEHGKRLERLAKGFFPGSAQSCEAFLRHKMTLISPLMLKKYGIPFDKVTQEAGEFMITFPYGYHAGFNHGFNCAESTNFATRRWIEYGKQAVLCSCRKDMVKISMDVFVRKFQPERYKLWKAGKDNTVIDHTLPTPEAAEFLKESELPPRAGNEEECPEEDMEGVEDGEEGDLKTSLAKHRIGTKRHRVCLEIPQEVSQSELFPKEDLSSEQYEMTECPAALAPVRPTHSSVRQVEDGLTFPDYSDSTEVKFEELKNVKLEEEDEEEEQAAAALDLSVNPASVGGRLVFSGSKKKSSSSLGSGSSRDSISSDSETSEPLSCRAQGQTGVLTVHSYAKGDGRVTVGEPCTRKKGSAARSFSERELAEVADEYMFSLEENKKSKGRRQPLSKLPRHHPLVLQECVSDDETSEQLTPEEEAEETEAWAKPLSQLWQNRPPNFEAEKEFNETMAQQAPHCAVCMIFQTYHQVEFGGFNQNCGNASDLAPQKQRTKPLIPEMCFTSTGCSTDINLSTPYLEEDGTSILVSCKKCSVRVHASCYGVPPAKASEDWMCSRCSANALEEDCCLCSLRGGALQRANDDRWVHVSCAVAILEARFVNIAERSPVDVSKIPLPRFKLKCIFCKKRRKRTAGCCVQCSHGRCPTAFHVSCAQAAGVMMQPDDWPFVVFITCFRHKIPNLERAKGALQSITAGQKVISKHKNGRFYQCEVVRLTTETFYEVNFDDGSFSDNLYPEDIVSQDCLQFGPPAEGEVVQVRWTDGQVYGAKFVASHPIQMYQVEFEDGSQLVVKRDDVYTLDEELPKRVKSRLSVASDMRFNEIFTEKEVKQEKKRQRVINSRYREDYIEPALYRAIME
Outline: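 Reaction started with 2OG (10 μM) and ARKme3STGGK peptide (10 μM), then 30 min at 37 °C. Quenched with methanol. MALDI-TOF methylation-state intensities gave % demethylation; IC50 from concentration variation.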

Homo sapiens = organism: Homo sapiens; experiment: Inhibition of human […] by CODD biochemical assay

| Structure (SMILES) | IC50 [1] | Activity [2] | IC50 [3] | Ratio [4] | IC50 [5] | Activity (Homo sapiens) |
| --- | --- | --- | --- | --- | --- | --- |
| O=C(O)C(=O)N[C@H](Cc1ccc(OCc2ccccc2)cc1)C(=O)O | 37.1 µM | Active | 76 µM | 1.7 |  |  |
| O=C(O)C(=O)N[C@H](Cc1ccc(OCc2ccccc2F)cc1)C(=O)O | 16.6 µM | Active | 25 µM | 3.6 | 10 µM |  |
| O=C(O)C(=O)N[C@H](Cc1ccc(OC(=O)c2cnn(-c3ccc(Cl)cc3)c2C(F)(F)F)cc1)C(=O)O |  | Active |  |  |  |  |
| O=C(O)C(=O)N[C@H](Cc1ccc(OS(=O)(=O)c2ccc(Br)cc2)cc1)C(=O)O | 5.4 µM | Active | 21 µM |  | 12 µM | inactive |
| CC(C)CC(=O)Oc1ccc(C[C@@H](NC(=O)C(=O)O)C(=O)O)cc1 |  | Active |  |  |  |  |
| O=C(O)C(=O)N[C@H](Cc1ccc(OCc2ccccc2[N+](=O)[O-])cc1)C(=O)O | 14.7 µM | Active |  | 3.1 |  |  |
| Cc1noc(C)c1S(=O)(=O)Oc1ccc(C[C@@H](NC(=O)C(=O)O)C(=O)O)cc1 | 82.9 µM | Active |  | 1 |  |  |
| CC(C)(C)c1ccc(S(=O)(=O)Oc2ccc(C[C@@H](NC(=O)C(=O)O)C(=O)O)cc2)cc1 | 8.6 µM | Active | 61 µM |  | 13 µM | inactive |
| O=C(O)C(=O)N[C@H](Cc1ccc(OS(=O)(=O)c2ccc(F)cc2)cc1)C(=O)O | 11.7 µM | Active | 38 µM |  | 20 µM | inactive |
| O=C(Cc1ccc(Cl)cc1)Oc1ccc(C[C@@H](NC(=O)C(=O)O)C(=O)O)cc1 |  | Active |  |  |  |  |
| O=C(O)C(=O)N[C@H](Cc1ccc(OC(=O)C2CCCCC2)cc1)C(=O)O |  | Active |  |  |  |  |
| O=C(O)C(=O)N[C@H](Cc1ccc(OCC(=O)c2ccc(N3CCCC3)cc2)cc1)C(=O)O | 14.8 µM | Active | 59 µM | 2 | 13 µM |  |
| O=C(O)C(=O)N[C@H](Cc1ccc(OC(=O)c2cc3ccccc3s2)cc1)C(=O)O |  | Active |  |  |  |  |
| O=C(Cc1ccccc1)Oc1ccc(C[C@@H](NC(=O)C(=O)O)C(=O)O)cc1 |  | Active |  |  |  |  |
| O=C(O)C(=O)N[C@H](Cc1ccc(OCCCN2C(=O)c3ccccc3C2=O)cc1)C(=O)O | 326 µM | Active |  | 0.9 |  |  |
| CC(C)(C)C(=O)COc1ccc(C[C@@H](NC(=O)C(=O)O)C(=O)O)cc1 | 185 µM | Active |  | 0.9 |  |  |
| O=C(O)C(=O)N[C@H](Cc1ccc(OC(=O)c2ccco2)cc1)C(=O)O | 20.1 µM | Active |  | 3.5 |  |  |
| CCC(C(=O)Oc1ccc(C[C@@H](NC(=O)C(=O)O)C(=O)O)cc1)c1ccccc1 (some centres not stated) |  | Active |  |  |  |  |
| O=C(O)C(=O)N[C@H](Cc1ccc(OC(=O)c2cccs2)cc1)C(=O)O |  | Active |  |  |  |  |
| O=C(O)C(=O)N[C@H](Cc1ccc(OS(=O)(=O)c2ccccc2)cc1)C(=O)O | 14.7 µM | Active |  | 5.7 |  |  |
| Cc1noc(C)c1C(=O)Oc1ccc(C[C@@H](NC(=O)C(=O)O)C(=O)O)cc1 |  | Active |  |  |  |  |
| O=C(O)C(=O)N[C@H](Cc1ccc(OC(=O)N2CCOCC2)cc1)C(=O)O |  | Active |  |  |  |  |
